Active and inactive are the calls of the source. The calls are words filed in the database; no cut-off is given here.

The target in series [1] is T1, DNA repair protein RAD51 homolog 1 (Homo sapiens, UniProt Q06609).
T1 sequence (Q06609 whole entry): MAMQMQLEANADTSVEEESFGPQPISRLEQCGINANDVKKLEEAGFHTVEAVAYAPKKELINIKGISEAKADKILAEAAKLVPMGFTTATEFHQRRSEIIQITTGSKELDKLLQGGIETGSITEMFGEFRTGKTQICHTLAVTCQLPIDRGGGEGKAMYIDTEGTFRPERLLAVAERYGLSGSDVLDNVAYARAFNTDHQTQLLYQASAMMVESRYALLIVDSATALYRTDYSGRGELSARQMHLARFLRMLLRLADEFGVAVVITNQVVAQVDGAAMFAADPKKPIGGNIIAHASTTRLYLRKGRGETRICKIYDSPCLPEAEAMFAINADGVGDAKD
Nature of the series: Inhibition of Escherichia coli BL21(DE3) expressing human N-terminal 6-histidine/Avi-tagged RAD51 binding to 5'-Alexa488-oligo-dT45 ssDNA preincubated for 40 mins followed by substrate addition measured after 40 mins by fluorescence polarization based microplate method. The procedure, abridged:
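Human RAD51 preincubated with compound in DMSO at 37 °C for 40 min, then 5'-Alexa488-oligo-dT45 added and incubated another 40 min at 37 °C. Buffer: 20 mM HEPES pH 7.5, 2 mM ATP, 10 mM MgCl2, 0.1 mM TCEP. IC50 from least-squares dose–response fits with standard error.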
A general note: Polarisation of emitted light reports the rotation of a fluorescent probe.

Series [2] addresses T1, DNA repair protein RAD51 homolog 1. Description: Inhibition of human N-terminal 6-histidine/Avi-tagged recombinant RAD51 expressed in Escherichia coli BL21(DE3) assessed as D-loop formation using 5'-32P-labeled 90-mer ssDNA as substrate preincubated for 10 mins followed by substrate addition with subsequent incubation with substrate for 5 mins measured after 20 mins in presence of supercoiled pRS306 dsDNA by agarose gel electrophoresis.

For series [3], the target named is T2, DNA repair protein RAD51 homolog 1 (Homo sapiens) (UniProt Q06609).
T2 sequence (whole entry): T1 sequence (Q06609 whole entry)
As to conditions: 5 to 100 uM.

Series [4] addresses T1, DNA repair protein RAD51 homolog 1. Nature of the series: Effect on stabilization of Escherichia coli BL21(DE3) expressing human N-terminal 6-histidine/Avi-tagged RAD51-circular pRS306 virion ssDNA nucleoprotein filament at 30 uM after 40 mins in presence of NaCl by SYBR gold staining based agarose gel electrophoresis. Format: ADME.
For series [5] the target is unchanged. Description: Inhibition of Escherichia coli BL21(DE3) expressing human N-terminal 6-histidine/Avi-tagged RAD51 binding to circular pRS306 virion ssDNA preincubated for 40 mins followed by ssDNA addition measured after 5 mins by agarose gel electrophoresis.
Series [6] has the same target. Description: Inhibition of Escherichia coli BL21(DE3) expressing human N-terminal 6-histidine/Avi-tagged RAD51 binding to 5'-Alexa488-oligo-dT45 ssDNA at 5 to 100 uM preincubated for 40 mins followed by substrate addition measured after 40 mins by fluorescence polarization based microplate method. The following applies: read-out: Imax. The procedure, abridged: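 Human RAD51 preincubated with compound in DMSO at 37 °C for 40 min, then 5'-Alexa488-oligo-dT45 added and incubated another 40 min at 37 °C. Buffer: 20 mM HEPES pH 7.5, 2 mM ATP, 10 mM MgCl2, 0.1 mM TCEP. Final: 0.2 µM RAD51, 2.22 nM ssDNA, 30 mM NaCl, 4% DMSO. Fluorescence polarization read at 485/535 nm. IC50 from least-squares dose–response fits with standard error.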

Series [7] shares this target. Nature of the series: Inhibition of RAD51-mediated homologous recombination in human HEK293-DR-GFP cells transfected with pCBASce expressing I-Sce-I after 24 hrs following transfection by 7-aminoactinomycin D staining based flow cytometry. On the technique in general: Flow cytometry measures light scatter and fluorescence of single cells or particles in a stream.
Series [8] deals with T2, DNA repair protein RAD51 homolog 1 (Homo sapiens). The following applies: 40 uM.
Series [9] concerns the target T1, DNA repair protein RAD51 homolog 1. Nature of the series: Inhibition of IR-induced RAD51 accumulation in HEK293-DR-GFP cells subnuclear foci at 20 uM after 8 hrs by fluorescence microscopy. It counts as cell-based. The procedure, abridged: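 293-DR-GFP cells grown on coverslips for 2 days, X-irradiated at 1.5 Gy/min, fixed after 0, 2, 4 or 8 h outgrowth. Paraformaldehyde fixation and Triton permeabilization. Stained with rabbit anti-RAD51 plus anti-RPA or anti-γH2AX, DAPI counterstain. At least 100 nuclei scored per condition.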

Series [10] concerns HEK293. Description: Effect on RAD51 levels in soluble nuclear fraction of HEK293-DR-GFP cells at 20 uM after 8 hrs by Western blot analysis. Format: ADME, cell-based. As to conditions: human, hek293, 8 h. A digest of the protocol: (§1)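 Subconfluent 293-DR-GFP cells grown with compound for the indicated time. Fractionated at 4 °C: hypotonic buffer on ice 15 min (cytosol); pellet in hypotonic buffer + 0.5 M NaCl 15 min (soluble nuclear); RIPA extraction three times 5 min, insoluble pellet kept (chromatin). Fractions run on 10% SDS-PAGE, blotted to PVDF, probed with rabbit anti-RAD51 (1:2000) or anti-PCNA (1:1000), read by ECL.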

For series [11], the system named is HEK293. Description: Induction of single strand annealing activity in human HEK293-SA-GFP cells transfected with pCBASce expressing I-Sce-I up to 40 uM at 24 hrs post transfection by 7-aminoactinomycin D staining based flow cytometry. Format: functional, cell-based. A digest of the protocol:
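293-DR-GFP (HR) or 293-SA-GFP (SSA) reporter cells electroporated (325 V, 975 µF) with 37.5 µg/mL I-SceI plasmid pCBASce or empty pCAGGS control. Seeded in complete DMEM + 0.5% DMSO with compound added at transfection, grown out 24 h. Cells resuspended with 1 µg/mL 7-AAD for flow cytometry, dead/apoptotic cells gated out, GFP-positive fraction scored among live cells.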

Series [12] has as its system HEK293. Nature of the series: Effect on RAD51 levels in chromatin fraction of HEK293-DR-GFP cells at 20 uM after 8 hrs by Western blot analysis. Format: cell-based. The following applies: human, hek293, 8 h. The procedure, abridged:
as §1
(A western blot detects proteins with antibodies after separation by electrophoresis.)

Series [13] concerns MCF7. Nature of the series: Cytotoxicity against human MCF7 cells assessed as cell survival treated with ionizing radiation followed by compound addition after 7 to 11 days by crystal violet staining based colony counting method. Format: functional. A digest of the protocol:
(§2)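 Cells grown to subconfluence, X-irradiated at 1.5 Gy/min, trypsinized and seeded at 1000–1500 cells/well in complete medium with 0.5% DMSO plus compound at the indicated dose, kept through outgrowth. Incubated 7–11 days until colonies of ≥50 cells. Stained ≥30 min at room temperature in 6% glutaraldehyde + 0.5% crystal violet, then counted automatically. PC-3 grown in DMEM:F12 (1:1) with 10% FCS.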

In series [14] the test system is U2OS. Description: Cytotoxicity against human U2OS cells assessed as cell survival treated with ionizing radiation followed by compound addition after 7 to 11 days by crystal violet staining based colony counting method. It counts as functional. A digest of the protocol: as §2
The target of series [15] is T1, DNA repair protein RAD51 homolog 1. Nature of the series: Effect on stabilization of Escherichia coli BL21(DE3) expressing human N-terminal 6-histidine/Avi-tagged RAD51-circular pRS306 virion ssDNA nucleoprotein filament at 100 uM after 40 mins in presence of NaCl by SYBR gold staining based agarose gel electrophoresis. Format: ADME.
Series [16] relates to Escherichia coli. Description: Inhibition of Escherichia coli RecA D-loop activity using 5'-32P-labeled 90-mer ssDNA as substrate up to 100 uM preincubated for 10 mins followed by substrate addition with subsequent incubation with substrate for 5 mins measured after 20 mins in presence of supercoiled pRS306 dsDNA by agarose gel electrophoresis. A digest of the protocol: (§3)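 Yeast Rad51 (1 µM) with Rad52 (2 µM), or E. coli RecA (0.4 µM), preincubated with compound at 37 °C for 10 min. 32P 90-mer ssDNA added with 1 mM MgCl2 for 5 min, then supercoiled pRS306 with MgCl2 raised to 10 mM for 20 min. dsDNA step in 20 mM HEPES pH 7.5, 2 mM ATP, 10 nM ssDNA, 4.5 nM dsDNA. Read by agarose gel and phosphorimaging.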

In series [17] the test system is Saccharomyces cerevisiae. Description: Inhibition of Saccharomyces cerevisiae RAD52 D-loop activity using 5'-32P-labeled 90-mer ssDNA as substrate up to 100 uM preincubated for 10 mins followed by substrate addition with subsequent incubation with substrate for 5 mins measured after 20 mins in presence of supercoiled pRS306 dsDNA by agarose gel electrophoresis. A digest of the protocol:
as §3

For series [18], the system named is Saccharomyces cerevisiae. Nature of the series: Inhibition of Saccharomyces cerevisiae RAD51 D-loop activity using 5'-32P-labeled 90-mer ssDNA as substrate up to 100 uM preincubated for 10 mins followed by substrate addition with subsequent incubation with substrate for 5 mins measured after 20 mins in presence of supercoiled pRS306 dsDNA by agarose gel electrophoresis. A digest of the protocol: as §3

In series [19] the test system is PC-3. Nature of the series: Cytotoxicity against human PC3 cells assessed as cell survival treated with ionizing radiation followed by compound addition after 7 to 11 days by crystal violet staining based colony counting method. It counts as functional. A digest of the protocol: as §2
Series [20] concerns HEK293. Description: Effect on RAD51 levels in cytosol of HEK293-DR-GFP cells at 20 uM after 8 hrs by Western blot analysis. The following applies: human. Format: ADME, cell-based. A digest of the protocol:
as §1

The IC50 is the midpoint of a concentration-inhibition curve. Regarding `O=[N+]([O-])c1cccc(-c2nc3ccccc3n3cccc23)c1`, the IC50 in series [1] and in series [2] was greater than 100 µM throughout. Compound `CN(C)c1ccc(-c2nc3cc(O)ccc3n3cccc23)cc1` had an Imax in [3] of 91%. On to `O=C1C(Cl)=C(N2CCOCC2)C(=O)N1c1ccc(Cl)c(Cl)c1`, for which the Activity result in series [4] is “Active”; in series [5] it was “Dose-dependent effect”. For the compound `CN(C)c1ccc(-c2nc3cc(F)ccc3n3cccc23)cc1`, the IC50 in [2] is greater than 100 µM. `COc1ccc2c(c1)NC(c1ccc(N(C)C)cc1)c1cccn1-2` (stereo in doubt; 1) [listing 1 of 2 here]: the Emax in series [6] is 33%. Besides, the results for the IC50 in [7] and in series [2] were 13.1 µM and 21.3 µM, respectively. `CN(C)c1ccc(-c2nc3cc(F)c(F)cc3n3cccc23)cc1`: the IC50 in series [2] is greater than 100 µM. As to `COc1ccc2c(c1)nc(-c1ccc(N)cc1)c1cccn12`, in [3], the Imax worked out at 100%. `COc1ccc2c(c1)nc(-c1ccc(N(C)C)cc1)c1cccn12` came in with an Imax in series [3] of 67%.

In series [1], `c1ccc2c(c1)nc(-c1ccncc1)c1cccn12` registered an IC50 greater than 100 µM. For the compound `COc1ccc2c(c1)nc(-c1cccnc1)c1cccn12`, the Imax in series [3] was 74%. Besides, the IC50 in series [1] is greater than 100 µM.

For `Oc1ccc2c(c1)nc(-c1cccnc1)c1cccn12`, the Imax in series [3] stood at 53%.

For `c1ccc2c(-c3nc4ccccc4n4cccc34)cccc2c1`, in [2], the IC50 is greater than 100 µM. As usually defined, the inhibition is the change of the read-out against control, counted positive when it falls. In series [8], `COc1ccc2c(c1)NC(c1ccc(N(C)C)cc1)c1cccn1-2` (stereo in doubt; 1) [listing 2 of 2 here] had an inhibition of 83%. The compound further came in with an Imax in series [3] of 74%.

As for `COc1ccc2c(c1)nc(-c1ccc([N+](=O)[O-])cc1)c1cccn12`, in series [2], the IC50 is greater than 100 µM. In series [3], `c1ccc2c(c1)nc(-c1ccc(N3CCOCC3)cc1)c1cccn12` came in with an Imax of 68%. Moreover, the IC50 in [1] was greater than 100 µM.

`C1=C(c2nc3ccccc3n3cccc23)CCCC1`: the IC50 in series [2] is greater than 100 µM.

In [3], `COc1ccc2c(c1)nc(-c1ccc(O)cc1)c1cccn12` gave an Imax of 13%. In the case of `Oc1ccc(-c2nc3ccccc3n3cccc23)cc1`, the IC50 in series [1] and in series [2] was greater than 100 µM throughout. In the case of `FC(F)(F)Oc1ccc(-c2nc3ccccc3n3cccc23)cc1`, the IC50 in series [2] was greater than 100 µM. With `c1ccc2c(c1)nc(-c1ccc(N3CCCC3)cc1)c1cccn12`, the IC50 in series [2] was greater than 100 µM.

On to `O=[N+]([O-])c1ccc(-c2nc3cc(O)ccc3n3cccc23)cc1`, for which, in [2], the IC50 is greater than 100 µM. In turn, `COc1ccc2c(c1)NC(c1ccc(N(C)C)cc1)c1cccn1-2` (racemic) returned an Imax in [3] of 17%. Compound `Nc1cccc(-c2nc3ccccc3n3cccc23)c1` had an IC50 in [1] greater than 100 µM. Regarding `O=[N+]([O-])c1ccc(-c2nc3ccccc3n3cccc23)cc1`, the IC50 in series [1] and in [2] was greater than 100 µM in each case. With `CCNc1ccc(-c2nc3ccccc3n3cccc23)cc1`, the “inhibition (INH)” value in series [9] is recorded as “Not Active”. The Activity result in [10] is on record as “Non-toxic”; in series [12], “Non-toxic”; in series [4], “Not Active”; in [15], “Not Active”; in [20], “Non-toxic”. Besides, the outcome in [11] was inactive. In addition, the Imax in series [3] is 91%. Also, the result in [13], in series [14] and in [19] was Active. Moreover, the inhibition entry in series [16], in series [17] and in [18] was “inactive” each time.
